pIC50: −log10 of the molar value. Activity calls are given as the source filed them. No cut-off for these calls is given here.
Tests used:
MGC-803 = assay: Antiproliferative activity against human MGC803 cells after 72 hrs by MTT assay; format: functional, cell-based; settings: MGC-803, 72 h
In short: (§1)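 Cells seeded 3,000/well, after 24 h medium replaced with compound at 64, 32, 16, 8, 4, 2, 1, 0.5 µM; 72 h exposure, MTT read-out at 570 nm; IC50 given as mean ± SD.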

PC-3 = assay: Antiproliferative activity against human PC3 cells after 72 hrs by MTT assay; format: functional, cell-based; settings: PC-3, 72 h; in short: as §1
MCF7 = assay: Antiproliferative activity against human MCF7 cells after 72 hrs by MTT assay; format: functional, cell-based; settings: MCF7, 72 h; in short: as §1
DU-145 [1] = assay: Antiproliferative activity against human DU145 cells after 72 hrs by MTT assay; format: functional, cell-based; settings: DU-145, 72 h; in short: as §1
DU-145 [2] = assay: Inhibition of colony formation in human DU145 cells after 21 days by crystal violet staining-based assay; format: functional, cell-based
In short: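 DU145 seeded 4000/well, grown 4 days, then medium with compound at various concentrations for 21 days; PBS washed, fixed in 4% paraformaldehyde, stained with 0.1% crystal violet; colonies (>10 cells) counted; inhibition = (1 − treated/control colonies) × 100%.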

DU-145 [3] = assay: Growth inhibition of human DU145 cells at 5 uM after 24 to 48 hrs by MTT assay; format: functional, cell-based
In short: (§2)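 DU145 growth inhibition measured by MTT; time course at 24, 48 and 72 h; combination arm used recombinant TRAIL at 100 ng/mL together with compound (2.5 or 5.0 µM); mean ± SD, experiment repeated three times, Student's t test.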

DU-145 [4] = assay: Induction of apoptosis in human DU145 cells assessed as early apoptotic cells at 10 uM after 24 hrs in presence of TRAIL by Annexin V-FITC/propidium iodide staining-based high content screening assay (reference value: 0.3%); format: functional
In short: (§3)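 DU145 seeded 3×10^5/well, grown 24 h, treated 24 h with compound alone or plus TRAIL; harvested, stained with Annexin V-FITC/PI per kit protocol, quantified by high content screening; mean ± SD of three experiments.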

DU-145 [5] = assay: Induction of apoptosis in human DU145 cells assessed as chromatin shrinkage at 10 uM after 24 hrs by Hoechst 33258 staining-based fluorescence microscopic analysis; format: functional, cell-based
In short: (§4)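 DU145 seeded 1×10^5/well, adhered overnight, treated 24 h with compound alone or combined with TRAIL; stained with Hoechst 33258 for 30 min in the dark; nuclear morphology examined by fluorescence microscopy.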

DU-145 [6] = assay: Induction of apoptosis in human DU145 cells assessed as formation of apoptotic bodies at 10 uM after 24 hrs in presence of TRAIL by Hoechst 33258 staining-based fluorescence microscopic analysis; format: functional, cell-based; in short: as §4
DU-145 [7] = assay: Induction of apoptosis in human DU145 cells assessed as necrotic cells at 10 uM after 24 hrs by Annexin V-FITC/propidium iodide staining-based high content screening assay (reference value: 1.6%); format: functional; in short: as §3
DU-145 [8] = assay: Induction of apoptosis in human DU145 cells assessed as increase in caspase-3/7 activity at 10 to 50 uM after 24 hrs by Caspase-Glo 3/7 assay; format: functional, cell-based
In short: (§5)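 DU145 treated 24 h with compound alone or with TRAIL (100 ng/mL); caspase-3/7 activity measured by Caspase-Glo 3/7 luminescent protocol relative to untreated control; three independent experiments, mean ± SD, Student's t test.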

DU-145 [9] = assay: Induction of apoptosis in human DU145 cells assessed as viable cells at 10 uM after 24 hrs by Annexin V-FITC/propidium iodide staining-based high content screening assay (reference value: 97.9%); format: functional; settings: DU-145, 24 h, read-out: Activity; in short: as §3
DU-145 [10] = assay: Induction of apoptosis in human DU145 cells assessed as cell rounding at 10 uM after 24 hrs in presence of TRAIL by Hoechst 33258 staining-based fluorescence microscopic analysis; format: functional; in short: as §4
DU-145 [11] = assay: Induction of apoptosis in human DU145 cells assessed as viable cells at 10 uM after 24 hrs in presence of TRAIL by Annexin V-FITC/propidium iodide staining-based high content screening assay (reference value: 97.9%); format: functional; settings: DU-145, 24 h, read-out: Activity; in short: as §3
DU-145 [12] = assay: Induction of apoptosis in human DU145 cells assessed as cell rounding at 10 uM after 24 hrs by Hoechst 33258 staining-based fluorescence microscopic analysis; format: functional; in short: as §4
DU-145 [13] = assay: Induction of apoptosis in human DU145 cells assessed as necrotic cells at 10 uM after 24 hrs in presence of TRAIL by Annexin V-FITC/propidium iodide staining-based high content screening assay (reference value: 1.6%); format: functional; in short: as §3
DU-145 [14] = assay: Induction of apoptosis in human DU145 cells assessed as late apoptotic cells at 10 uM after 24 hrs by Annexin V-FITC/propidium iodide staining-based high content screening assay (reference value: 0.2%); format: functional; in short: as §3
DU-145 [15] = assay: Induction of apoptosis in human DU145 cells assessed as formation of apoptotic bodies at 10 uM after 24 hrs by Hoechst 33258 staining-based fluorescence microscopic analysis; format: functional, cell-based; in short: as §4
DU-145 [16] = assay: Growth inhibition of human DU145 cells at 5 uM after 72 hrs in presence of TRAIL by MTT assay relative to control; format: functional; settings: DU-145, 72 h, read-out: GI; in short: as §2
DU-145 [17] = assay: Induction of apoptosis in human DU145 cells assessed as late apoptotic cells at 10 uM after 24 hrs in presence of TRAIL by Annexin V-FITC/propidium iodide staining-based high content screening assay (reference value: 0.2%); format: functional; in short: as §3
DU-145 [18] = assay: Induction of apoptosis in human DU145 cells assessed as early apoptotic cells at 10 uM after 24 hrs by Annexin V-FITC/propidium iodide staining-based high content screening assay (reference value: 0.3%); format: functional; in short: as §3
DU-145 [19] = assay: Induction of apoptosis in human DU145 cells assessed as increase in caspase-3/7 activity at 10 uM after 24 hrs in presence of TRAIL by Caspase-Glo 3/7 assay relative to control; format: functional; in short: as §5
DU-145 [20] = assay: Growth inhibition of human DU145 cells at 5 uM by MTT assay; format: functional, cell-based; settings: TDE = time-dependent effect; in short: as §2
DU-145 [21] = assay: Induction of apoptosis in human DU145 cells assessed as chromatin shrinkage at 10 uM after 24 hrs in presence of TRAIL by Hoechst 33258 staining-based fluorescence microscopic analysis; format: functional, cell-based; in short: as §4

Structure (SMILES)	pIC50 (MGC-803)	pIC50 (PC-3)	pIC50 (MCF7)	pIC50 (DU-145 [1])	further results
Cc1cc(Cl)ccc1NCC(=O)N[C@H]1CCOC1=O	< 4.19	< 4.19	< 4.19	< 4.19	–
O=C(COc1ccc(C(=O)/C=C/c2cccc(Cl)c2)cc1)N[C@H]1CCOC1=O	4.54	5.30	4.68	5.43	–
CCCCCCCCCC(=O)CC(=O)N[C@H]1CCOC1=O	4.53	4.65	4.58	4.71	inhibition (DU-145 [2]): Dose-dependent effect; Activity (DU-145 [3]): Active; Activity (DU-145 [4]): 12.2%; Activity (DU-145 [5]): Active; Activity (DU-145 [6]): Active; Activity (DU-145 [7]): 0.5%; Activity (DU-145 [8]): Active; viability at 10 µM (DU-145 [9]): 89.2%; Activity (DU-145 [10]): Active; viability at 10 µM (DU-145 [11]): 77.9%; Activity (DU-145 [12]): Active; Activity (DU-145 [13]): 0.2%; Activity (DU-145 [14]): 1.1%; Activity (DU-145 [15]): Active; inhibition of growth at 5 µM (DU-145 [16]): 20%; Activity (DU-145 [17]): 9.7%; Activity (DU-145 [18]): 9.2%; fold change (FC) (DU-145 [19]): 2; growth inhibition (GI) (DU-145 [20]): Tde; Activity (DU-145 [21]): Active
O=C1OCC[C@@H]1NC(=S)SCCOc1ccccc1Cc1ccccc1	4.49	< 4.19	4.40	< 4.19	–
CC(C)(C)c1ccc(/C=C/C(=O)c2ccc(OCC(=O)N[C@H]3CCOC3=O)cc2)cc1	4.77	4.98	4.78	5.18	–
O=C(CNc1ccccc1F)N[C@H]1CCOC1=O	< 4.19	< 4.19	< 4.19	< 4.19	–
CC(C)c1ccc(/C=C/C(=O)c2ccc(OCC(=O)N[C@H]3CCOC3=O)cc2)cc1	4.77	5.33	4.63	4.88	–
O=C1OCC[C@@H]1NC(=S)SCCOc1ccccc1	4.27	< 4.19	< 4.19	4.20	–
O=C(COc1ccc(C(=O)/C=C/c2ccccc2Br)cc1)N[C@H]1CCOC1=O	4.91	5.49	4.82	5.45	–
O=C(CNc1ccc(Cl)cc1Cl)N[C@H]1CCOC1=O	< 4.19	< 4.19	< 4.19	< 4.19	–
O=C1OCC[C@@H]1NC(=S)SCCOc1ccc([N+](=O)[O-])cc1	< 4.00	4.49	< 4.19	4.51	–
O=C1OCC[C@@H]1NC(=S)SCCOc1ccccc1[N+](=O)[O-]	4.33	4.62	< 4.19	4.48	–
O=C(CNc1ccccc1Cl)N[C@H]1CCOC1=O	< 4.19	< 4.19	< 4.19	< 4.19	–
O=C(COc1ccc(C(=O)/C=C/c2ccccc2)cc1)N[C@H]1CCOC1=O	< 4.19	4.25	< 4.19	4.32	–
O=C(CNc1cccc(Cl)c1)N[C@H]1CCOC1=O	< 4.19	< 4.19	< 4.19	< 4.19	–
O=C(CNc1ccc(F)cc1)N[C@H]1CCOC1=O	< 4.19	< 4.19	< 4.19	< 4.19	–
O=C(COc1ccc(C(=O)/C=C/c2ccc(F)c(F)c2)cc1)N[C@H]1CCOC1=O	< 4.19	4.66	< 4.19	4.70	–
O=C(COc1ccc(C(=O)/C=C/c2cccc(F)c2)cc1)N[C@H]1CCOC1=O	< 4.19	4.63	< 4.19	4.76	–

Structure (SMILES)	pIC50 (MGC-803)	pIC50 (PC-3)	pIC50 (MCF7)	pIC50 (DU-145 [1])	further results
O=C1OCC[C@@H]1NC(=S)SCCOc1ccc(Cl)cc1	4.29	< 4.19	4.30	< 4.19	–
Cc1ccc(C(C)C)c(OCCSC(=S)N[C@H]2CCOC2=O)c1	4.36	< 4.19	< 4.19	< 4.19	–
C=CCc1ccc(OCCSC(=S)N[C@H]2CCOC2=O)c(OC)c1	4.55	< 4.19	< 4.19	< 4.19	–
O=C(CNc1ccc(Cl)cc1)N[C@H]1CCOC1=O	< 4.19	< 4.19	< 4.19	< 4.19	–
CC(=O)c1ccc(OCCSC(=S)N[C@H]2CCOC2=O)cc1	< 4.19	4.33	< 4.19	4.49	–
O=C(CNc1ccc(Br)cc1)N[C@H]1CCOC1=O	< 4.19	< 4.19	< 4.19	< 4.19	–
O=C1OCC[C@@H]1NC(=S)SCCOc1cccc2ccccc12	< 4.19	< 4.19	< 4.19	< 4.19	–
O=C(COc1ccc(C(=O)/C=C/c2ccc(F)cc2)cc1)N[C@H]1CCOC1=O	< 4.19	4.81	< 4.19	4.73	–
O=C(CNc1ccccc1)N[C@H]1CCOC1=O	< 4.19	< 4.19	< 4.19	< 4.19	–
O=C(COc1ccc(C(=O)/C=C/c2cccc([N+](=O)[O-])c2)cc1)N[C@H]1CCOC1=O	< 4.19	4.25	< 4.19	4.38	–
CC(C)c1ccc(NCC(=O)N[C@H]2CCOC2=O)cc1	< 4.19	< 4.19	< 4.19	< 4.19	–
O=C(COc1ccc(C(=O)/C=C/c2ccc(Br)cc2)cc1)N[C@H]1CCOC1=O	4.29	< 4.19	< 4.19	4.29	–
O=C(COc1ccc(C(=O)/C=C/c2ccc(Cl)cc2Cl)cc1)N[C@H]1CCOC1=O	4.58	5.09	4.46	5.07	–
CCCCCCCCCCSC(=S)N[C@H]1CCOC1=O	< 4.19	< 4.19	< 4.19	< 4.19	–
COc1ccccc1/C=C/C(=O)c1ccc(OCC(=O)N[C@H]2CCOC2=O)cc1	4.40	5.14	< 4.19	4.99	–
CCOc1ccccc1OCCSC(=S)N[C@H]1CCOC1=O	< 4.19	4.62	< 4.19	4.55	–
O=C(COc1ccc(C(=O)/C=C/c2cccc(Br)c2)cc1)N[C@H]1CCOC1=O	4.93	5.10	4.55	5.01	–

Source: ChEMBL document CHEMBL4411279, “Synthesis of new chalcone-based homoserine lactones and their antiproliferative activity evaluation” (Eur J Med Chem, 2019)
